Test: Octanol–water partitioning in the presence of sodium dodecanoate
Format: physicochemical
Settings: mean ± SD; octanol–water partitioning with sodium dodecanoate (2.5 equiv); D2O
How it was run: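 Test compound dissolved in D2O as 0.02 M stock, mixed with equal volume of octanol, with or without sodium dodecanoate (2.5 equiv), triplicate tubes each. Vortexed 30 s, centrifuged 15 min, ambient ~22 °C. Aqueous-layer NMR integrations pre- and post-wash compared. Partitioning taken as difference between octanol-only and octanol + lipid washes, averaged over three replicates.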

Row | Compound | Percent in Aqueous Layer [%]
1 | CC(=O)N[C@@H](CCCN=C(N)N)C(N)=O [1·H^+, Ac-Arg-NH2] | 30.4 ± 1.5
2 | CNC(=O)[C@H](CCCNC(=N)N)NC(C)=O [2·H^+, Ac-Arg-NHMe] | 19.8 ± 0.1
3 | CC(=O)N[C@@H](CCCNC(=N)N)C(=O)N(C)C [3·H^+, Ac-Arg-NMe2] | 18.3 ± 0.7
4 | CC(=O)N(C)C(CCCN=C(N)N)C(=O)N(C)C (stereo not shown) [4·H^+, Ac-(N-Me)Arg-NMe2] | 12.7 ± 1.6

From PMC10073267 (Journal of peptide science : an official publication of the …, 2023)
